Data reported in ChEMBL document CHEMBL1150425, “Parallel one-pot synthesis and structure-activity relationship study of symmetric formimidoester disulfides as a novel class of potent non-nucleoside HIV-1 reverse transcriptase inhibitors” (Bioorg Med Chem, 2008).
Calls of active or inactive are those of the source. The calls are words filed in the database; no cut-off is given here.

Columns and labels:
[1] = Selectivity index, ratio of CC50 for human MT4 cells to EC50 for HIV1 cells; format: toxicity, cell-based; conditions: read-out: Ratio CC50/EC50
Method in brief: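 Ratio of CC50 (mock-infected MT-4 viability, MTT) to EC50 (50% protection of MT-4 cells from HIV-1 cytopathogenicity, MTT), both taken from the same parallel cell-based run.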

[2] = system: Human immunodeficiency virus 1; test: Antiviral activity against HIV1 in MT4 cells assessed as reduction of virus induced cytopathogenicity by MTT method; format: functional, organism-based; conditions: Human immunodeficiency virus 1, MT4
Method in brief: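 MT-4 cells infected with wild-type HIV-1; EC50 = concentration giving 50% protection of cells from virus-induced cytopathogenicity, viability read by MTT. Triplicate samples.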

[3] = Cytotoxicity against human MT4 cells by MTT method; format: cell-based
Method in brief: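 Mock-infected MT-4 cells, run in parallel with the antiviral test; CC50 = concentration reducing viability by 50%, read by MTT. Triplicate samples.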

[4] = target: Human immunodeficiency virus type 1 reverse transcriptase (Human immunodeficiency virus 1, UniProt Q72547); test: Inhibition of HIV1 virion-associated reverse transcriptase
[5] = system: Human immunodeficiency virus 1; test: Antiviral activity against HIV1 with reverse transcriptase Y181C mutation; format: functional, organism-based
Method in brief: (§1)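 MT-4 cells infected with the mutant HIV-1 strain; protection from virus-induced cytopathogenicity read by MTT. EC50 is the concentration (µM) giving 50% protection. Cytotoxicity was assayed in parallel on mock-infected MT-4 cells by MTT. Triplicate samples.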

[6] = system: Human immunodeficiency virus 1; test: Antiviral activity against HIV1 with reverse transcriptase K103R mutation; format: functional, organism-based; method in brief: as §1

IC50 [4] [µM] | Compound | selectivity ratio [1] | EC50 [2] [µM] | CC50 [3] [µM] | EC50 [5] [µM] | Activity [6] | EC50 [6] [µM]
 | O=C1c2ccccc2C(=O)N1CCO/C(=N\c1cccc(Br)c1)SS/C(=N/c1cccc(Br)c1)OCCN1C(=O)c2ccccc2C1=O | 15 | 6 | 89 |  |  | 
1.06 | S=C(NCCc1ccccn1)Nc1ccc(Br)cn1 [TROVIRDINE] | 3000 |  |  |  |  | 
 | O=C1c2ccccc2C(=O)N1CCO/C(=N\c1ccccc1F)SS/C(=N/c1ccccc1F)OCCN1C(=O)c2ccccc2C1=O | 36 | 1.2 | 43 |  |  | 
 | Cc1ccccc1/N=C(\OCCN1C(=O)c2ccccc2C1=O)SS/C(=N/c1ccccc1C)OCCN1C(=O)c2ccccc2C1=O | < 1 | > 11 | 11 |  |  | 
 | O=C1c2ccccc2C(=O)N1CCO/C(=N\c1ccc(C(F)(F)F)cc1)SS/C(=N/c1ccc(C(F)(F)F)cc1)OCCN1C(=O)c2ccccc2C1=O | > 1000 | 0.1 | > 100 |  |  | 
 | c1ccc(CCO/C(=N\c2ccccc2)SS/C(=N/c2ccccc2)OCCc2ccccc2)cc1 | 6.4 | 11 | 70 |  |  | 
 | Cc1cc(Br)ccc1/N=C(\OCCN1C(=O)c2ccccc2C1=O)SS/C(=N/c1ccc(Br)cc1C)OCCN1C(=O)c2ccccc2C1=O | 44 | 1.8 | 80 | 35 | inactive | 
 | Cc1ccc2c(c1)C(=O)N(CCO/C(=N\c1ccc(Br)cc1)SS/C(=N/c1ccc(Br)cc1)OCCN1C(=O)c3ccc(C)cc3C1=O)C2=O | > 77 | 1.3 | > 100 |  |  | 
 | O=C1Nc2ccc(Cl)cc2C(C#CC2CC2)(C(F)(F)F)O1 (single isomer, unassigned) [EFAVIRENZ] |  |  |  | 0.01 |  | 0.04
 | O=C1c2ccccc2C(=O)N1CCO/C(=N\c1ccc(Cl)c(Cl)c1)SS/C(=N/c1ccc(Cl)c(Cl)c1)OCCN1C(=O)c2ccccc2C1=O | > 14 | 7 | > 100 |  |  | 
 | COc1cccc(/N=C(\OCCN2C(=O)c3ccccc3C2=O)SS/C(=N/c2cccc(OC)c2)OCCN2C(=O)c3ccccc3C2=O)c1 | 61 | 1.3 | 80 |  |  | 
 | Cc1cc(C)cc(/N=C(\OCCN2C(=O)c3ccccc3C2=O)SS/C(=N/c2cc(C)cc(C)c2)OCCN2C(=O)c3ccccc3C2=O)c1 | > 33 | 3 | > 100 |  |  | 
 | O=C1c2ccccc2C(=O)N1CCO/C(=N\c1cccc(C(F)(F)F)c1)SS/C(=N/c1cccc(C(F)(F)F)c1)OCCN1C(=O)c2ccccc2C1=O | 9.6 | 2.3 | 22 |  |  | 
 | O=C1c2ccccc2C(=O)N1CCO/C(=N\c1cc(F)cc(F)c1)SS/C(=N/c1cc(F)cc(F)c1)OCCN1C(=O)c2ccccc2C1=O | < 1 | > 37 | 37 |  |  | 
 | Cc1cc(Br)cc(C)c1/N=C(\OCCN1C(=O)c2ccccc2C1=O)SS/C(=N/c1c(C)cc(Br)cc1C)OCCN1C(=O)c2ccccc2C1=O |  | > 100 | > 100 |  |  | 
 | O=C1c2ccccc2C(=O)N1CCO/C(=N\c1cc(F)ccc1F)SS/C(=N/c1cc(F)ccc1F)OCCN1C(=O)c2ccccc2C1=O | 40 | 1.3 | 52 |  |  | 
 | Cc1ccc(/N=C(\OCCN2C(=O)c3ccccc3C2=O)SS/C(=N/c2ccc(C)cc2)OCCN2C(=O)c3ccccc3C2=O)cc1 | 525 | 0.04 | 21 |  |  | 
 | O=C1c2ccccc2C(=O)N1CCO/C(=N\c1ccc(Cl)cc1)SS/C(=N/c1ccc(Cl)cc1)OCCN1C(=O)c2ccccc2C1=O | 5500 | 0.02 | 88 |  |  | 
 | O=C1c2ccccc2C(=O)N1CCO/C(=N\c1ccc([N+](=O)[O-])cc1)SS/C(=N/c1ccc([N+](=O)[O-])cc1)OCCN1C(=O)c2ccccc2C1=O | > 1430 | 0.07 | > 100 | 57 |  | 62
 | O=C1c2ccccc2C(=O)N1CCO/C(=N\c1ccc(F)cc1F)SS/C(=N/c1ccc(F)cc1F)OCCN1C(=O)c2ccccc2C1=O | 541 | 0.05 | 27 |  |  | 
 | N#Cc1ccc(/N=C(\OCCN2C(=O)c3ccccc3C2=O)SS/C(=N/c2ccc(C#N)cc2)OCCN2C(=O)c3ccccc3C2=O)cc1 | > 1000 | 0.1 | > 100 |  |  | 
 | O=C1c2ccccc2C(=O)N1CCO/C(=N\c1cc(Cl)cc(Cl)c1)SS/C(=N/c1cc(Cl)cc(Cl)c1)OCCN1C(=O)c2ccccc2C1=O | < 1 | > 42 | 42 |  |  | 

IC50 [4] [µM] | Compound | selectivity ratio [1] | EC50 [2] [µM] | CC50 [3] [µM] | EC50 [5] [µM] | Activity [6] | EC50 [6] [µM]
 | CC(=O)c1ccc(/N=C(\OCCN2C(=O)c3ccccc3C2=O)SS/C(=N/c2ccc(C(C)=O)cc2)OCCN2C(=O)c3ccccc3C2=O)cc1 | > 4.2 | 24 | > 100 |  |  | 
 | O=C1c2ccccc2C(=O)N1CCO/C(=N\c1ccccc1)SS/C(=N/c1ccccc1)OCCN1C(=O)c2ccccc2C1=O | 229 | 0.35 | 80 |  |  | 
 | O=C1c2ccccc2C(=O)N1CCO/C(=N\c1c(F)cc(F)cc1F)SS/C(=N/c1c(F)cc(F)cc1F)OCCN1C(=O)c2ccccc2C1=O | 33 | 1.2 | 39 |  |  | 
 | O=C1c2ccccc2C(=O)N1CCO/C(=N\c1ccc(Cl)c(C(F)(F)F)c1)SS/C(=N/c1ccc(Cl)c(C(F)(F)F)c1)OCCN1C(=O)c2ccccc2C1=O | > 3.6 | 28 | > 100 |  |  | 
 | O=C1c2ccccc2C(=O)N1CCO/C(=N\c1ccc(I)cc1)SS/C(=N/c1ccc(I)cc1)OCCN1C(=O)c2ccccc2C1=O | 1600 | 0.03 | 48 |  |  | 
 | O=C1c2ccccc2C(=O)N1CCO/C(=N\c1cccc(F)c1)SS/C(=N/c1cccc(F)c1)OCCN1C(=O)c2ccccc2C1=O | 7.6 | 5 | 38 |  |  | 
 | O=C1c2ccccc2C(=O)N1CCO/C(=N\c1ccccc1Cl)SS/C(=N/c1ccccc1Cl)OCCN1C(=O)c2ccccc2C1=O | < 1 | > 9 | 9 |  |  | 
 | COc1ccc(/N=C(\OCCN2C(=O)c3ccccc3C2=O)SS/C(=N/c2ccc(OC)cc2)OCCN2C(=O)c3ccccc3C2=O)cc1 | 1500 | 0.06 | 90 |  |  | 
 | O=C1c2ccccc2C(=O)N1CCO/C(=N\c1cccc2ccccc12)SS/C(=N/c1cccc2ccccc12)OCCN1C(=O)c2ccccc2C1=O | > 13 | 8 | > 100 |  |  | 
 | O=C1c2ccccc2C(=O)N1CCO/C(=N\c1cccc(Cl)c1)SS/C(=N/c1cccc(Cl)c1)OCCN1C(=O)c2ccccc2C1=O | 90 | 0.4 | 36 |  |  | 
0.74 | O=C1c2ccccc2C(=O)N1CCO/C(=N\c1ccc(Br)cc1)SS/C(=N/c1ccc(Br)cc1)OCCN1C(=O)c2ccccc2C1=O | 4200 | 0.01 | 42 |  |  | 
 | O=C1c2ccccc2C(=O)N1CCO/C(=N\C1CC1)SS/C(=N/C1CC1)OCCN1C(=O)c2ccccc2C1=O |  | > 100 | > 100 |  |  | 
 | O=C1c2ccccc2C(=O)N1CCO/C(=N\Cc1ccccc1)SS/C(=N/Cc1ccccc1)OCCN1C(=O)c2ccccc2C1=O | > 14 | 7 | > 100 |  |  | 
 | O=C1c2ccccc2C(=O)N1CCO/C(=N\c1ccc(F)cc1)SS/C(=N/c1ccc(F)cc1)OCCN1C(=O)c2ccccc2C1=O | 1450 | 0.02 | 29 |  |  | 
 | Cc1ccc(/N=C(\OCCN2C(=O)c3ccccc3C2=O)SS/C(=N/c2ccc(C)c(Cl)c2)OCCN2C(=O)c3ccccc3C2=O)cc1Cl | > 500 | 0.2 | > 100 |  |  | 
 | O=C1c2ccccc2C(=O)N1CCO/C(=N\c1cccc(Cl)c1Cl)SS/C(=N/c1cccc(Cl)c1Cl)OCCN1C(=O)c2ccccc2C1=O | 2.1 | 18 | 37 |  |  | 
 | O=C1c2ccccc2C(=O)N1CCCO/C(=N\c1ccc(Br)cc1)SS/C(=N/c1ccc(Br)cc1)OCCCN1C(=O)c2ccccc2C1=O |  | > 100 | > 100 |  |  | 
 | O=C1c2ccccc2C(=O)N1CCO/C(=N\c1ccc(Cl)c([N+](=O)[O-])c1)SS/C(=N/c1ccc(Cl)c([N+](=O)[O-])c1)OCCN1C(=O)c2ccccc2C1=O | 257 | 0.07 | 18 |  |  | 
 | O=C1c2ccccc2C(=O)N1CCO/C(=N\c1ccc(Cl)cc1Cl)SS/C(=N/c1ccc(Cl)cc1Cl)OCCN1C(=O)c2ccccc2C1=O | > 25 | 4 | > 100 |  |  | 
 | O=C1c2ccccc2C(=O)N1CCO/C(=N\c1cccc([N+](=O)[O-])c1)SS/C(=N/c1cccc([N+](=O)[O-])c1)OCCN1C(=O)c2ccccc2C1=O | > 143 | 0.7 | > 100 |  |  | 
 | O=C1c2ccccc2C(=O)N1CCO/C(=N\c1cc(Cl)ccc1Cl)SS/C(=N/c1cc(Cl)ccc1Cl)OCCN1C(=O)c2ccccc2C1=O |  | > 100 | > 100 |  |  | 
